The term fraction unbound denotes free concentration divided by total concentration.

Data set [1] in a line: Metabolic stability in baboon plasma assessed as unchanged radioligand at 2 mins by HPLC. The data set is classed as ADME, cell-free. The note with it: papio anubis, read-out: Stability. Put shortly: (§1)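 Arterial blood sampled at 2, 6, 12, 30, 60 and 90 min post-injection and spun; 0.5 ml plasma mixed with 0.7 ml acetonitrile, vortexed, centrifuged 14,000 rpm 4 min. Supernatant run on reverse-phase ODS HPLC (acetonitrile/0.1 M ammonium formate 35:65, 2 ml/min) with radioactivity detection. Parent percentage corrected for background and decay; QC tracer sample injected at start and end.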

The nature of data set [2]: Metabolic stability in baboon plasma assessed as unchanged radioligand at 4 mins by HPLC. To be noted: papio anubis, read-out: Stability. In kind it is ADME, cell-free.
A short description of data set [3]: Metabolic stability in baboon plasma assessed as unchanged radioligand at 12 mins by HPLC. To be noted: papio anubis, read-out: Stability. The data set is classed as ADME, cell-free. Summed up: as §1
The nature of data set [4]: Metabolic stability in baboon plasma assessed as unchanged radioligand at 30 mins by HPLC. The data set is classed as ADME, cell-free. To be noted: papio anubis, read-out: Stability. Summed up: as §1
Data set [5] is described as follows: Metabolic stability in baboon plasma assessed as unchanged radioligand at 60 mins by HPLC. In kind it is ADME, cell-free. The note with it: papio anubis, read-out: Stability. Summed up: as §1
Data set [6] in a line: Metabolic stability in baboon plasma assessed as unchanged radioligand at 90 mins by HPLC. The data set is classed as ADME, cell-free. The note with it: papio anubis, read-out: Stability. Put shortly:
as §1

Data set [7] in a line: Fraction unbound in human plasma by HPLC. The data set is classed as ADME, cell-free.
Data set [8] can be described thus: Fraction unbound in baboon plasma by HPLC. In kind it is ADME, cell-free. The note with it: papio anubis.
Data set [9] is described as follows: Drug uptake in baboon temporal cortex at 5 mCi, iv measured during 90 mins. The data set is classed as ADME, organism-based. The note with it: papio anubis, in vivo, 1.5 h. Summed up:
(§2)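 Fasted baboon immobilized with ketamine (10 mg/kg, im), then anesthetized with 1.5–2.0% isoflurane by endotracheal tube and kept at 37 °C. A 10 min transmission scan preceded tracer. Tracer given as 5 ± 1 mCi iv bolus (S.A. 2300 ± 250 Ci/mmol). Emission collected 90 min in 3-D mode on HR+ PET. Arterial samples (30 over 90 min) gave the input function.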

The nature of data set [10]: Drug uptake in baboon parahippocampal gyrus at 5 mCi, iv measured during 90 mins. The data set is classed as ADME, organism-based. The note with it: papio anubis, in vivo, 1.5 h. Put shortly: as §2
Data set [11] in a line: Drug uptake in baboon pareital cortex at 5 mCi, iv measured during 90 mins. The data set is classed as ADME, organism-based. The note with it: papio anubis, in vivo, 1.5 h. Summed up: as §2
Data set [12] in a line: Drug uptake in baboon amygdala at 5 mCi, iv measured during 90 mins. The data set is classed as ADME, organism-based. The note with it: papio anubis, in vivo, 1.5 h. Summed up:
as §2

The nature of data set [13]: Drug uptake in baboon hippocampus at 5 mCi, iv measured during 90 mins. The data set is classed as ADME, organism-based. To be noted: papio anubis, in vivo, 1.5 h. Put shortly: as §2
Data set [14] is described as follows: Drug uptake in baboon prefrontal cortex at 5 mCi, iv measured during 90 mins. The data set is classed as ADME, organism-based. To be noted: papio anubis, in vivo, 1.5 h. Summed up: as §2
Data set [15] is described as follows: Drug uptake in baboon anterior cingulate at 5 mCi, iv measured during 90 mins. The data set is classed as ADME, organism-based. The note with it: papio anubis, in vivo, 1.5 h. Summed up:
as §2

Data set [16] in a line: Drug uptake in baboon striatum at 5 mCi, iv measured during 90 mins. To be noted: papio anubis, in vivo, 1.5 h. In kind it is ADME, organism-based. Put shortly: as §2
Data set [17] can be described thus: Drug uptake in baboon cerebellum at 5 mCi, iv measured during 90 mins. In kind it is ADME, organism-based. The note with it: papio anubis, in vivo, 1.5 h. Summed up: as §2

`COc1ccc(S(=O)(=O)Nc2cc(Cl)cc(Cl)c2O[11CH3])cc1N1CCNCC1`: the remaining at 2 min in [1] worked out at 99%. The remaining at 4 min in data set [2] came out at 94%. Besides, the remaining at 0.2 h in data set [3] worked out at 71%. Further, the remaining at 0.5 h in data set [4] amounted to 45%. Also, in data set [5], the remaining at 1 h came to 32%. For the same molecule, in data set [6], the remaining at 1.5 h was 27%. The fraction unbound amounted to 0.01 in data set [7] and 0.05 in data set [8]. The Drug uptake entry in data set [9] was “Active”; in data set [10], “Active”; in data set [11] it was “Active”; in [12], “Active”; in data set [13], “Active”; in data set [14], “Not Active”. In addition, the Drug uptake entry in data set [15], in data set [16] and in [17] was “Not Active” in each case.

These data come from ChEMBL document CHEMBL1821588, “Synthesis and in vivo evaluation of [O-methyl-11C] N-[3,5-dichloro-2-(methoxy)phenyl]-4-(methoxy)-3-(1-piperazinyl)benzenesulfonamide as an imaging probe for 5-HT6 receptors” (Bioorg Med Chem, 2011).
